Experimental data from different studies.
Lines come from different studies, so protocols differ. pEC50, pIC50, pKd, pKi: −log10 of the molar value.
ABHD6: Monoacylglycerol lipase ABHD6 (ABHD6, Homo sapiens, UniProt Q9BV23)
DRD4: D(4) dopamine receptor (DRD4, Homo sapiens, UniProt P21917)

CN(C(=O)Oc1nsnc1N1CCCCC1)c1ccc([N+](=O)[O-])cc1
pIC50 (ABHD6; enzyme activity, inhibitor, fluorescence; lysate): 5.90

O=C(Nc1cccc(-c2ccn3c(CC4CC4)nnc3c2C(F)(F)F)c1)c1ccc(S(=O)(=O)F)cc1
pEC50 (Metabotropic glutamate receptor 8 (GRM8, Homo sapiens, UniProt O00222); calcium signal, agonist): < 4.30

CN1CCc2c(c3ccccc3n2Cc2ccccc2)C1
pKi (5-hydroxytryptamine receptor 5A (HTR5A, Homo sapiens, UniProt P47898); ligand displacement, radioligand): 6.89

C=C1CC1CC(=O)SCCNC(=O)CCNC(=O)[C@H](O)C(C)(C)COP(=O)(O)OP(=O)(O)OC[C@H]1O[C@@H](n2cnc3c(N)ncnc32)[C@H](O)[C@@H]1OP(=O)(O)O (mixture of isomers)
pKd (IVD (Homo sapiens, UniProt P26440); binding, absorbance): ~4.65

Cc1ccc(N(C)C(=O)Oc2nsnc2N2CCCCC2)cc1
pIC50 (ABHD6; enzyme activity, inhibitor, fluorescence; lysate): 6.82

O=P(O)(O)Oc1ccccc1OP(=O)(O)O
pKi (Signal transducer and activator of transcription 6, SH2 (Homo sapiens, UniProt P42226); ligand displacement, FP): 4.74

C[C@@H](NC(=O)C[C@@H](N)Cc1ccc(O)cc1)C(=O)NCC(=O)N[C@@H](Cc1ccccc1)C(=O)NNC(=O)[C@H](Cc1ccccc1)NC(=O)CNC(=O)[C@@H](C)NC(=O)C[C@@H](N)Cc1ccc(O)cc1
pIC50 (Mu-type opioid receptor (Oprm1, Rattus norvegicus, UniProt P33535); ligand displacement, radioligand): 6.87

COc1cc(C(=O)N2CC[C@@H](O)[C@@H](N)C2)cc2nc(-c3cc4ccccc4n3CC3CC3)n(C)c12
pEC50 (Nuclear receptor subfamily 1 group I member 2 (NR1I2, Homo sapiens, UniProt O75469); reporter gene, agonist, luciferase): < 4.30

COc1ccc(N(C)C(=O)Oc2nsnc2N2CCCCC2)cc1
pIC50 (ABHD6; enzyme activity, inhibitor, fluorescence; lysate): 6.58

CC(CCc1ccc(O)cc1)NCCc1ccc(O)c(O)c1 (stereo not shown)
pIC50 (DRD4; ligand displacement, radioligand): 5.62

CC(=O)N[C@@H](Cc1ccccc1Cl)C(=O)N1CCC[C@H]1C(=O)N1CCC[C@H]1C(=O)N1CCC[C@H]1C(=O)N1CCC[C@H]1C(=O)O
pKd (Vasodilator-stimulated phosphoprotein (VASP, Homo sapiens, UniProt P50552); binding, fluorescence): 4.89

CN(C(=O)Oc1nsnc1N1CCOCC1)C1CCCCCCC1
pIC50 (ABHD6; enzyme activity, inhibitor, fluorescence; lysate): 7.36

OC(c1ccc(F)cc1)C(F)(F)CCN1CCC(O)(c2ccc(Cl)cc2)CC1 (racemic)
pKi (DRD4; cell-free assay, radioligand): 7.29
